Test results: ChEMBL document CHEMBL1148193, “Cytotoxic pyrroloiminoquinones from four new species of South African latrunculid sponges” (J Nat Prod, 2004)

Columns and labels:
[1] = system: HCT-116; test: Cytotoxicity against human HCT116 cells after 72 hrs by MTS assay; format: functional, cell-based; conditions: HCT-116, 72 h
Procedure, shortened: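 HCT-116 colon tumor cells plated and incubated overnight at 37 °C, then given serially diluted samples in DMSO for a further 72 h. Etoposide as positive control and DMSO as negative control. MTS/PMS added for 3 h, absorbance read at 490 nm, IC50 derived from serial dilution data.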

[2] = target: T1, DNA topoisomerase 1 (Homo sapiens) (UniProt P11387); test: Inhibition of topoisomerase 1-mediated relaxation of supercoiled DNA assessed as DNA cleavage at 500 uM relative to control; set-up: scale not given: the % may be the effect or the level left
T1 sequence (whole entry): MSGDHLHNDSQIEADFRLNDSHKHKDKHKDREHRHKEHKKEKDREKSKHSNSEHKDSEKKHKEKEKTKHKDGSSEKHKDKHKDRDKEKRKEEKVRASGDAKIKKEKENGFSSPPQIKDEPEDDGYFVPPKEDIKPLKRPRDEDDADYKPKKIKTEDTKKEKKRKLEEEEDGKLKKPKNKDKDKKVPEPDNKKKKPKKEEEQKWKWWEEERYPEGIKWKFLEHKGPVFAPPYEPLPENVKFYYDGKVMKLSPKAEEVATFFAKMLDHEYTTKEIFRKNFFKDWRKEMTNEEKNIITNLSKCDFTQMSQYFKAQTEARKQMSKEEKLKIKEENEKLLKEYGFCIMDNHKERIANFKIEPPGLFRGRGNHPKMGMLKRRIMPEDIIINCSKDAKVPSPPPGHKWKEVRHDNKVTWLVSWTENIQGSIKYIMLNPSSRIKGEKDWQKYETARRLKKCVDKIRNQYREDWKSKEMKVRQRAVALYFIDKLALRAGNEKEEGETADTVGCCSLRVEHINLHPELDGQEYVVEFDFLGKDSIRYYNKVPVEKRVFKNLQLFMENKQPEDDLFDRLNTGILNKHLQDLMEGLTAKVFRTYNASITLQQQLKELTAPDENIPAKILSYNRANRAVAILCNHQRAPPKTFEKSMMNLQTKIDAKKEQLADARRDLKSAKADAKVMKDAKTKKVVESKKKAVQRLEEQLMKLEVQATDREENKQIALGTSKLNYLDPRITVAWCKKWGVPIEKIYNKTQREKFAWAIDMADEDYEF
Procedure, shortened: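 Radiolabeled supercoiled rf M13 mp19 DNA with purified topoisomerase I (80-120 ng) in Tris-HCl 50 mM pH 7.5, KCl 85 mM, MgCl2 10 mM, EDTA 0.5 mM, BSA 30 μg/mL, DTT 2 mM. Compound in DMSO, 30 °C for 30 min, then proteinase K/SDS at 37 °C for 60 min. 0.8% agarose gel, bands excised and scintillation counted. % cleaved from nicked plus linear bands over total, minus endogenous cleavage. 9-aminocamptothecin as reference.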

[3] = system: Salmonidae; test: Displacement of ethidium bromide form salmon testes sperm DNA by fluorescence plate reader
Procedure, shortened: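 Salmon testes sperm DNA (25 μg mL⁻¹) with ethidium bromide (0.5 μg mL⁻¹) in TE, compound final concentrations 100 to 0.01 μM in tenfold steps. n = 4 per dose, n = 8 for controls. Fluorescence measured, background EtBr subtracted and divided by the DNA+EtBr control. KS is the concentration giving 50% fluorescence decrease.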

[4] = target: T1, DNA topoisomerase 1 (Homo sapiens); test: Inhibition of topoisomerase 1-mediated relaxation of supercoiled DNA assessed as DNA cleavage at 9 uM relative to control; set-up: scale not given: the % may be the effect or the level left
Procedure, shortened: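 Radiolabelled supercoiled rf M13 mp19 DNA (500 ng) and purified topoisomerase I (80-120 ng) in Tris-HCl 50 mM pH 7.5, KCl 85 mM, MgCl2 10 mM, EDTA 0.5 mM, BSA 30 µg/mL, DTT 2 mM. Compound added in DMSO; 30 °C, 30 min. Proteinase K/SDS stop (37 °C, 60 min). Bands resolved on 0.8% agarose, excised and scintillation-counted. Nicked+linear counts taken as % of total, minus endogenous cleavage.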

Row | Structure (SMILES) | IC50 [1] [µM] | other results
1 | O=C1C2=C3C4=[N+](CCc5c(Br)[nH]c1c54)C1C(O)C(Br)=CC3(CCN2)C1O (stereo not given) | 12.5 | 
2 | O=C1C2=C(C3=NCCc4c[nH]c1c43)C1(C=CN2)C=C(Br)C(O)C(Br)=C1 (stereo not given) | 0.197 | 
3 | CN1CCc2c[nH]c3c2C1=CC(=O)C3=O [DAMIRONE B] | 3.1 | 
4 | O=C1C2=C(C3=NCCc4c[nH]c1c43)C1(C=C(Br)C(O)C(Br)=C1)CCN2 (stereo not given) [DIHYDRODISCORHABDIN C] | 0.323 | 
5 | O=C1C2=C(C3=NCCc4c(Br)[nH]c1c43)C1(C=CN2)C=C(Br)C(O)C(Br)=C1 (stereo not given) | 0.222 | 
6 | O=C1c2[nH]cc3c2C(=NCC3)c2c(-c3ccc(O)cc3)c[nH]c21 [TSITSIKAMMAMINE A] | 1.41 | Activity [2]: 59%; Ks [3]: 15 µM
7 | O=C1C2=C3C4=[N+](CCc5c[nH]c1c54)C1CC3(C=C(Br)C1O)CCN2 (stereo not given) [DISCORHABDIN V] | 1.27 | 
8 | O=C1c2[nH]cc3c2C(=[N+](O)CC3)c2c(-c3ccc(O)cc3)c[nH]c21 | 128 | Activity [2]: 45%; Ks [3]: 20 µM
9 | Cn1cc2c3c1C(=O)c1[nH]cc(-c4ccc(O)cc4)c1C3=[N+]([O-])CC2 | 16.5 | Activity [2]: 26%; Ks [3]: 30 µM
10 | O=C1C=CC23CC(NC4=C2C2=NCCc5c[nH]c(c52)C4=O)SC3=C1 (stereo not given) [DISCORHABDIN G] | 0.327 | 
11 | O=C1C[C@H]2S[C@H]3C[C@]2(C=C1Br)C1=C(N3)C(=O)c2[nH]cc3c2C1=NCC3 [DISCORHABDINE A] | 0.007 | 
12 | COC1[C@H]2C(=O)C=C3S[C@H]4C[C@]31C1=C(N4)C(=O)c3[nH]cc4c3C1=[N+]2CC4 (stereo not given in full) | 0.232 | 
13 | NC1[C@H]2C(=O)C=C3S[C@H]4C[C@]31C1=C(N4)C(=O)c3[nH]cc4c3C1=[N+]2CC4 (stereo not given in full) | 0.119 | 
14 | O=C1C(Br)=CC2(C=C1Br)CCNC1=C2C2=NCCc3c(Br)[nH]c(c32)C1=O | 0.077 | 
15 | O=C1C2=C3C4=[N+](CCc5c[nH]c1c54)[C@H]1C[C@@]34C[C@@H](N2)SC4=CC1=O [DISCORHABDIN D] | 0.595 | 
16 | CC[C@@]1(O)C(=O)OCc2c1cc1n(c2=O)Cc2cc3c(N)cccc3nc2-1 |  | Activity [4]: 87%
17 | C[N+]1=C2C=C(N)C(=O)c3[nH]cc(c32)CC1 [MAKALUVAMINE C] | 1.09 | 
18 | O=C1C2=C(C3=NCCc4c(Br)[nH]c1c43)C1(C=C(Br)C(O)C(Br)=C1)CCN2 (stereo not given) | 0.645 | 
19 | O=C(O)CNC1C2C(=O)C=C3SC4CC31C1=C(N4)C(=O)c3[nH]cc4c3C1=[N+]2CC4 (stereo not given) [DISCORHABDIN N] | 2.25 | 
20 | CN1CCc2c[nH]c(C(=O)O)c2C1=O [MAKALUVIC ACID A] | 28.4 | 
21 | Cn1cc2c3c1C(=O)c1[nH]cc(-c4ccc(O)cc4)c1C3=NCC2 [TSITSIKAMMAMINE B] | 2.38 | Activity [2]: 27%; Ks [3]: 45 µM
22 | O=C1c2[nH]cc3c2C(=NCC3)c2c(-c3c[nH]c4ccccc34)c[nH]c21 |  | Ks [3]: 20 µM
